Measurements taken from ChEMBL document CHEMBL5724801, “EUbOPEN Chemogenomics Library - Multiplex” (2024).
“And” between values parts separate entries of the source, which are not always exact repeats. Identical values can stand only once.

Test system: HEK-293T
Test: Multiplex assay against HEK293T
Format: toxicity, cell-based
Conditions: human, 12 h, 1 µM, compound concentration 1 uM
Summary of the method: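 Cells stained live at seeding with Hoechst33342, BioTracker Green Microtubule Cytoskeleton Dye, MitoTracker Red and Annexin V Alexa Fluor 680 were imaged on a CQ1 microscope at 37°C and 5% CO2 after compound addition. Their classification by CellPathfinder machine-learning gating ran from Hoechst high-intensity objects versus normal cells, to healthy, pyknosed or fragmented nuclei among normal cells, to mitotic or apoptotic among pyknosed cells. Tubulin, mitochondrial-mass and membrane-permeability phenotypes are per cents of healthy-nucleus cells.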

Row | Compound | Population Apoptotic (%) | Population Fragmented Nuclei (%) | Population Healthy Nuclei (%) | Population Hoechst High Intensity Objects (%) | Population Membrane Permeable-Phenotype (%) | Population Mitochondria Different-Phenotype (%) | Population Mitotic Cells (%) | Population Normal (%) | Population Pyknosed Nuclei (%) | Population Tubulin-Different-Phenotype (%)
1 | COc1cc(C(=O)N2CC[C@@H](O)[C@@H](N)C2)cc2nc(-c3cc4ccccc4n3CC3CC3)n(C)c12.Cl | 48% and 70% | 6% and 2% | 79% and 77% | 10% and 15% | 0% | 56% and 71% | 51% and 29% | 89% and 84% | 13% and 20% | 52% and 37%
2 | CC[C@H](Nc1ncnc2[nH]cnc12)c1nc2cccc(F)c2c(=O)n1-c1ccccc1 [IDELALISIB] | 9.6% and 7.3% | 0.69% and 2.22% | 58.33% and 21.67% | 0% | 1.19% and 0% | 34.13% and 17.95% | 90.4% and 92.7% | 100% | 40.97% and 76.11% | –

Same assay, conditions: human, 12 h, 1 µM, compound concentration 1 uM

Row | Compound | Total Cell Count
3 | COc1cc(C(=O)N2CC[C@@H](O)[C@@H](N)C2)cc2nc(-c3cc4ccccc4n3CC3CC3)n(C)c12.Cl | 398 and 281
4 | CC[C@H](Nc1ncnc2[nH]cnc12)c1nc2cccc(F)c2c(=O)n1-c1ccccc1 [IDELALISIB] | 432 and 180

Same assay, conditions: human, 12 h, 10 µM, compound concentration 10 uM

Row | Compound | Population Apoptotic (%) | Population Fragmented Nuclei (%) | Population Healthy Nuclei (%) | Population Hoechst High Intensity Objects (%) | Population Membrane Permeable-Phenotype (%) | Population Mitochondria Different-Phenotype (%) | Population Mitotic Cells (%) | Population Normal (%) | Population Pyknosed Nuclei (%) | Population Tubulin-Different-Phenotype (%)
5 | COc1cc(C(=O)N2CC[C@@H](O)[C@@H](N)C2)cc2nc(-c3cc4ccccc4n3CC3CC3)n(C)c12.Cl | 71% | 5% and 4% | 66% and 80% | 21% and 18% | 0% and 2% | 90% and 88% | 28% | 78% and 81% | 28% and 15% | 79% and 72%
6 | CC[C@H](Nc1ncnc2[nH]cnc12)c1nc2cccc(F)c2c(=O)n1-c1ccccc1 [IDELALISIB] | 16.78% and 14.29% | 0.89% and 4.58% | – | 0% | 0% and 7.69% | 29.11% and 15.38% | 83.22% and 85.71% | 100% | 63.84% and 86.93% | 34.18% and 38.46%

Same assay, conditions: human, 12 h, 10 µM, compound concentration 10 uM

Row | Compound | Total Cell Count
7 | COc1cc(C(=O)N2CC[C@@H](O)[C@@H](N)C2)cc2nc(-c3cc4ccccc4n3CC3CC3)n(C)c12.Cl | 260 and 350
8 | CC[C@H](Nc1ncnc2[nH]cnc12)c1nc2cccc(F)c2c(=O)n1-c1ccccc1 [IDELALISIB] | 224 and 153

Same assay, conditions: human, 24 h, 1 µM, compound concentration 1 uM

Row | Compound | Population Apoptotic (%) | Population Fragmented Nuclei (%) | Population Healthy Nuclei (%) | Population Hoechst High Intensity Objects (%) | Population Membrane Permeable-Phenotype (%) | Population Mitochondria Different-Phenotype (%) | Population Mitotic Cells (%) | Population Normal (%) | Population Pyknosed Nuclei (%) | Population Tubulin-Different-Phenotype (%)
9 | COc1cc(C(=O)N2CC[C@@H](O)[C@@H](N)C2)cc2nc(-c3cc4ccccc4n3CC3CC3)n(C)c12.Cl | 42% and 60% | 9% and 7% | 77% and 79% | 6% and 12% | 0% | 42% and 64% | 57% and 39% | 93% and 87% | 13% and 12% | 33% and 30%
10 | CC[C@H](Nc1ncnc2[nH]cnc12)c1nc2cccc(F)c2c(=O)n1-c1ccccc1 [IDELALISIB] | 20.57% and 16.42% | 1.62% and 1.42% | 75.57% and 35.07% | 0% | 1.07% and 0% | 15.42% and 12.16% | 79.43% and 83.58% | 100% | 22.82% and 63.51% | 9.85% and 5.41%

Same assay, conditions: human, 24 h, 1 µM, compound concentration 1 uM

Row | Compound | Total Cell Count
11 | COc1cc(C(=O)N2CC[C@@H](O)[C@@H](N)C2)cc2nc(-c3cc4ccccc4n3CC3CC3)n(C)c12.Cl | 527 and 363
12 | CC[C@H](Nc1ncnc2[nH]cnc12)c1nc2cccc(F)c2c(=O)n1-c1ccccc1 [IDELALISIB] | 618 and 211

Same assay, conditions: human, 24 h, 10 µM, compound concentration 10 uM

Row | Compound | Population Apoptotic (%) | Population Fragmented Nuclei (%) | Population Healthy Nuclei (%) | Population Hoechst High Intensity Objects (%) | Population Membrane Permeable-Phenotype (%) | Population Mitochondria Different-Phenotype (%) | Population Mitotic Cells (%) | Population Normal (%) | Population Pyknosed Nuclei (%) | Population Tubulin-Different-Phenotype (%)
13 | COc1cc(C(=O)N2CC[C@@H](O)[C@@H](N)C2)cc2nc(-c3cc4ccccc4n3CC3CC3)n(C)c12.Cl | 58% and 65% | 8% and 6% | 70% and 78% | 18% and 21% | 0% | 94% and 92% | 41% and 34% | 81% and 78% | 20% and 15% | 78% and 74%
14 | CC[C@H](Nc1ncnc2[nH]cnc12)c1nc2cccc(F)c2c(=O)n1-c1ccccc1 [IDELALISIB] | 22.55% and 30.43% | 2.07% and 3.7% | 62.76% and 25.31% | 0.34% and 0% | 2.75% and 2.44% | 40.11% and 19.51% | 77.45% and 69.57% | 99.66% and 100% | 35.17% and 70.99% | 61.54% and 26.83%

Same assay, conditions: human, 24 h, 10 µM, compound concentration 10 uM

Row | Compound | Total Cell Count
15 | COc1cc(C(=O)N2CC[C@@H](O)[C@@H](N)C2)cc2nc(-c3cc4ccccc4n3CC3CC3)n(C)c12.Cl | 312 and 411
16 | CC[C@H](Nc1ncnc2[nH]cnc12)c1nc2cccc(F)c2c(=O)n1-c1ccccc1 [IDELALISIB] | 291 and 162

Same assay, conditions: human, 48 h, 1 µM, compound concentration 1 uM

Row | Compound | Population Apoptotic (%) | Population Fragmented Nuclei (%) | Population Healthy Nuclei (%) | Population Hoechst High Intensity Objects (%) | Population Membrane Permeable-Phenotype (%) | Population Mitochondria Different-Phenotype (%) | Population Mitotic Cells (%) | Population Normal (%) | Population Pyknosed Nuclei (%) | Population Tubulin-Different-Phenotype (%)
17 | COc1cc(C(=O)N2CC[C@@H](O)[C@@H](N)C2)cc2nc(-c3cc4ccccc4n3CC3CC3)n(C)c12.Cl | 24% and 64% | 9% | 79% and 80% | 5% and 7% | 0% | 37% and 48% | 75% and 36% | 94% and 92% | 10 | 28% and 22%
18 | CC[C@H](Nc1ncnc2[nH]cnc12)c1nc2cccc(F)c2c(=O)n1-c1ccccc1 [IDELALISIB] | 5.47% and 12.5% | 2.71% and 1.53% | 87.1% and 67.82% | 0% and 0.38% | 5.58% and 2.26% | 15.63% and 14.69% | 94.53% and 87.5% | 100% and 99.62% | – | –

Same assay, conditions: human, 48 h, 1 µM, compound concentration 1 uM

Row | Compound | Total Cell Count
19 | COc1cc(C(=O)N2CC[C@@H](O)[C@@H](N)C2)cc2nc(-c3cc4ccccc4n3CC3CC3)n(C)c12.Cl | 816 and 520

Same assay, conditions: human, 48 h, 10 µM, compound concentration 10 uM

Row | Compound | Population Apoptotic (%) | Population Fragmented Nuclei (%) | Population Healthy Nuclei (%) | Population Hoechst High Intensity Objects (%) | Population Membrane Permeable-Phenotype (%) | Population Mitochondria Different-Phenotype (%) | Population Mitotic Cells (%) | Population Normal (%) | Population Pyknosed Nuclei (%) | Population Tubulin-Different-Phenotype (%)
20 | COc1cc(C(=O)N2CC[C@@H](O)[C@@H](N)C2)cc2nc(-c3cc4ccccc4n3CC3CC3)n(C)c12.Cl | 76% | 13% | 68% and 75% | 18% and 23% | 0% | 89% and 87% | 23% | 81% and 76% | 17% and 10% | 81% and 74%
21 | CC[C@H](Nc1ncnc2[nH]cnc12)c1nc2cccc(F)c2c(=O)n1-c1ccccc1 [IDELALISIB] | 17.44% and 25.24% | 2.23% and 1.97% | 80.32% and 47.29% | 0.2% and 0% | 6.31% and 1.04% | 64.39% and 55.21% | 82.56% and 74.76% | 99.8% and 100% | 17.44% and 50.74% | –

Same assay, conditions: human, 48 h, 10 µM, compound concentration 10 uM

Row | Compound | Total Cell Count
22 | COc1cc(C(=O)N2CC[C@@H](O)[C@@H](N)C2)cc2nc(-c3cc4ccccc4n3CC3CC3)n(C)c12.Cl | 386 and 467
23 | CC[C@H](Nc1ncnc2[nH]cnc12)c1nc2cccc(F)c2c(=O)n1-c1ccccc1 [IDELALISIB] | 494 and 203
